Key:
Assay type in all cases: functional
Mus musculus [1] = test: Activity was evaluated in C57BL/10 mice by Morris water Maze test and mean latency for TRH was reported at 0.003 mg/Kg p.o. dosage.
Summary of the method: (§1)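 Spatial water-maze task in male C57BL/10 mice (17–21 g, group-housed, ad libitum food and water). Oral dosing (saline or 5% acacia vehicle, 10 mL/kg) 30 min before four trials locating a submerged platform. Latency recorded per trial; the mean total over the four trials was the animal's score, reported as mean ± SEM. Vehicle controls included. Groups compared with vehicle by one-way ANOVA and Dunnett t-test (p < 0.05).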

Mus musculus [2] = test: Activity was evaluated in C57BL/10 mice by Morris water Maze test and mean latency for TRH was reported at 0.03 mg/Kg i.p. dosage.
Summary of the method: (§2)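 Male C57BL/10 mice (17–21 g, housed 10 per group, food and water ad libitum). Drug in saline or 5% acacia, 10 mL/kg, given ip 30 min before the first of four trials to find a hidden submerged platform. Score was each mouse's mean total latency over the four trials; group mean ± SEM. Vehicle group included. Analysis: one-way ANOVA, then Dunnett t-test versus vehicle, p < 0.05.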

Mus musculus [3] = test: Activity was evaluated in C57BL/10 mice by Morris water Maze test and mean latency for TRH was reported at 0.03 mg/Kg p.o. dosage.; summary of the method: as §1
Mus musculus [4] = test: Activity was evaluated in C57BL/10 mice by Morris water Maze test and mean latency for TRH was reported at 0.3 mg/Kg i.p. dosage.; summary of the method: as §2
Mus musculus [5] = test: Activity was evaluated in C57BL/10 mice by Morris water Maze test and mean latency for TRH was reported at 3 mg/Kg i.p. dosage.; summary of the method: as §2
Mus musculus [6] = test: Activity was evaluated in C57BL/10 mice by Morris water Maze test and mean latency for TRH was reported at 0.00003 mg/Kg i.p. dosage.; summary of the method: as §2
Mus musculus [7] = test: Activity was evaluated in C57BL/10 mice by Morris water Maze test and mean latency for TRH was reported at 0.00003 mg/Kg p.o. dosage.; summary of the method: as §1
Mus musculus [8] = test: Activity was evaluated in C57BL/10 mice by Morris water Maze test and mean latency for TRH was reported at 0.0003 mg/Kg i.p. dosage.; summary of the method: as §2
Mus musculus [9] = test: Activity was evaluated in C57BL/10 mice by Morris water Maze test and mean latency for TRH was reported at 0.0003 mg/Kg p.o. dosage.; summary of the method: as §1
Mus musculus [10] = test: Activity was evaluated in C57BL/10 mice by Morris water Maze test and mean latency for TRH was reported at 0.003 mg/Kg i.p. dosage.; summary of the method: as §2
Mus musculus [11] = test: Activity was evaluated in C57BL/10 mice by Morris water Maze test and mean latency for TRH was reported at 0.01 mg/Kg i.p. dosage.; summary of the method: as §2
Mus musculus [12] = test: Activity was evaluated in C57BL/10 mice by Morris water Maze test and mean latency for TRH was reported at 0.1 mg/Kg i.p. dosage.; summary of the method: as §2
Mus musculus [13] = test: Activity was evaluated in C57BL/10 mice by Morris water Maze test and mean latency for TRH was reported at 1.0 mg/Kg i.p. dosage.; summary of the method: as §2
Mus musculus [14] = test: Activity was evaluated in C57BL/10 mice by Morris water Maze test and mean latency for TRH was reported at 0.001 mg/Kg i.p. dosage.; summary of the method: as §2
Mus musculus [15] = test: Activity was evaluated in C57BL/10 mice by Morris water Maze test and mean latency for TRH was reported at 10.0 mg/Kg i.p. dosage.; summary of the method: as §2
Mus musculus [16] = test: Activity was evaluated in C57BL/10 mice by Morris water Maze test and mean latency for TRH was reported at 3.0 mg/Kg i.p. dosage.; summary of the method: as §2
Mus musculus [17] = test: Activity was evaluated in C57BL/10 mice by Morris water Maze test and mean latency for TRH was reported at 0.01 mg/Kg p.o. dosage.; summary of the method: as §1
Mus musculus [18] = test: Activity was evaluated in C57BL/10 mice by Morris water Maze test and mean latency for TRH was reported at 0.1 mg/Kg p.o. dosage.; summary of the method: as §1
Mus musculus [19] = test: Activity was evaluated in C57BL/10 mice by Morris water Maze test and mean latency for TRH was reported at 0.3 mg/Kg p.o. dosage.; summary of the method: as §1
Mus musculus [20] = test: Activity was evaluated in C57BL/10 mice by Morris water Maze test and mean latency for TRH was reported at 3 mg/Kg p.o. dosage.; summary of the method: as §1

**Q.** `NC(=O)C[C@@H]1C[C@H](Cc2c[nH]cn2)C[C@H](C[C@@H]2CCC(=O)N2Cc2ccccc2)C1` was tested. Which Mean latency (Mus musculus [1]) did it give?
**A.** The Mean latency was 35.23 s.

**Q.** What about the Mean latency (Mus musculus [2]) of the same molecule?
**A.** Its Mean latency is 15.65 s.

**Q.** And the Mean latency (Mus musculus [3])?
**A.** The Mean latency was 21.1 s.

**Q.** And the Mean latency (Mus musculus [4])?
**A.** Its Mean latency is 17.62 s.

**Q.** What about the Mean latency (Mus musculus [5]) of the same molecule?
**A.** The Mean latency was 31.62 s.

**Q.** And the Mean latency (Mus musculus [6])?
**A.** The Mean latency was 62.15 s.

**Q.** And the Mean latency (Mus musculus [7])?
**A.** Its Mean latency is 46.67 s.

**Q.** What about the Mean latency (Mus musculus [8]) of the same molecule?
**A.** The Mean latency was 33.29 s.

**Q.** What about the Mean latency (Mus musculus [9]) of the same molecule?
**A.** Its Mean latency is 30.9 s.

**Q.** And the Mean latency (Mus musculus [10])?
**A.** Its Mean latency is 22.24 s.

**Q.** With `NC(=O)C[C@@H]1C[C@H](Cc2c[nH]cn2)C[C@H](C[C@@H]2CCC(=O)N2)C1` as the molecule, how does the Mean latency (Mus musculus [11]) read?
**A.** The Mean latency was 38.72 s.

**Q.** What about the Mean latency (Mus musculus [12]) of the same molecule?
**A.** The Mean latency was 45.06 s.

**Q.** And the Mean latency (Mus musculus [13])?
**A.** Its Mean latency is 25.23 s.

**Q.** What about the Mean latency (Mus musculus [14]) of the same molecule?
**A.** Its Mean latency is 47.62 s.

**Q.** For `C[C@H]1C[C@@H](CC(N)=O)C[C@@H](C[C@@H]2CCC(=O)N2)C1`, which Mean latency (Mus musculus [11]) is on record?
**A.** The Mean latency was 42.77 s.

**Q.** What about the Mean latency (Mus musculus [2]) of the same molecule?
**A.** Its Mean latency is 37.86 s.

**Q.** And the Mean latency (Mus musculus [12])?
**A.** Its Mean latency is 30.08 s.

**Q.** And the Mean latency (Mus musculus [4])?
**A.** The Mean latency was 43.13 s.

**Q.** `NC(=O)C[C@@H]1C[C@@H](Cc2c[nH]cn2)C[C@H](C[C@@H]2CCC(=O)N2)C1` was tested. Which Mean latency (Mus musculus [11]) did it give?
**A.** Its Mean latency is 57.12 s.

**Q.** And the Mean latency (Mus musculus [12])?
**A.** The Mean latency was 46.09 s.

**Q.** And the Mean latency (Mus musculus [13])?
**A.** Its Mean latency is 24.19 s.

**Q.** For `NC(=O)[C@@H]1CCCN1C(=O)[C@H](Cc1c[nH]cn1)NC(=O)[C@@H]1CCC(=O)N1` [PROTIRELIN], which Mean latency (Mus musculus [11]) is on record?
**A.** Its Mean latency is 37.97 s.

**Q.** And the Mean latency (Mus musculus [2])?
**A.** The Mean latency was 32.69 s.

**Q.** And the Mean latency (Mus musculus [12])?
**A.** The Mean latency was 25.76 s.

**Q.** What about the Mean latency (Mus musculus [4]) of the same molecule?
**A.** The Mean latency was 20.85 s.

**Q.** And the Mean latency (Mus musculus [13])?
**A.** Its Mean latency is 28.87 s.

**Q.** And the Mean latency (Mus musculus [15])?
**A.** The Mean latency was 46 s.

**Q.** And the Mean latency (Mus musculus [16])?
**A.** The Mean latency was 33.57 s.

**Q.** What about the Mean latency (Mus musculus [14]) of the same molecule?
**A.** The Mean latency was 50.59 s.

**Q.** What about the Mean latency (Mus musculus [10]) of the same molecule?
**A.** Its Mean latency is 43.08 s.

**Q.** Which results are given for `C[C@H]1C[C@@H](CC(N)=O)C[C@@H](C[C@@H]2CCC(=O)N2Cc2ccccc2)C1`?
**A.** Mean latency (Mus musculus [1]): 42.2 s; Mean latency (Mus musculus [11]): 22.15 s; Mean latency (Mus musculus [17]): 35.88 s; Mean latency (Mus musculus [2]): 26.49 s; Mean latency (Mus musculus [3]): 32.87 s; Mean latency (Mus musculus [12]): 26.87 s; Mean latency (Mus musculus [18]): 24.55 s; Mean latency (Mus musculus [19]): 46.53 s; Mean latency (Mus musculus [14]): 47.48 s; Mean latency (Mus musculus [10]): 36.26 s

**Q.** Which results are given for `NC(=O)C[C@@H]1C[C@@H](Cc2c[nH]cn2)C[C@H](C[C@@H]2CCC(=O)N2Cc2ccccc2)C1`?
**A.** Mean latency (Mus musculus [1]): 37.01 s; Mean latency (Mus musculus [3]): 28.87 s; Mean latency (Mus musculus [19]): 27.59 s; Mean latency (Mus musculus [20]): 43.72 s; Mean latency (Mus musculus [7]): 51.7 s; Mean latency (Mus musculus [9]): 42.81 s

— ChEMBL document CHEMBL1128483, “Peptide mimetics of thyrotropin-releasing hormone based on a cyclohexane framework: design, synthesis, and cognition-enhancing properties” (1995)
